Data on four compounds can be found in ChEMBL document CHEMBL1148638, “Aminopyridine-based c-Jun N-terminal kinase inhibitors with cellular activity and minimal cross-kinase activity” (J Med Chem, 2006).

Bounds are passed on as bounds.

For series [1], the target named is Tyrosine-protein kinase Fyn (Homo sapiens, UniProt P06241). The series is described as follows: Inhibition of Fyn. Summed up: (§1)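 Recombinant tyrosine kinases were incubated 1 h with biotinylated peptide (0.5 µM), ATP (10 µM to 1 mM) and inhibitor in 2% DMSO. Buffer was 50 mM Hepes pH 7.4 with MgCl2, MnCl2 and vanadate. Detection was HTRF: Eu anti-pY antibody plus streptavidin-APC, read 60 min later. IC50 came from titration curves, converted to Ki by Cheng-Prusoff.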

For series [2], the target named is Vascular endothelial growth factor receptor 1 (Homo sapiens, UniProt P17948). The series is described as follows: Inhibition of Flt1. The procedure, abridged:
as §1

For series [3], the target named is Tyrosine-protein kinase Lyn (Homo sapiens, UniProt P07948). The series is described as follows: Inhibition of Lyn. The procedure, abridged:
as §1

Series [4] has as its target Mast/stem cell growth factor receptor Kit (Homo sapiens, UniProt P10721). The series is described as follows: Inhibition of cKit. The procedure, abridged: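 Tyrosine kinases (recombinant, His/GST-purified or commercial) measured by HTRF: 0.5 µM biotinylated peptide, ATP 10 µM to 1 mM, inhibitor in 2% DMSO, 1 h in 50 mM Hepes pH 7.4 with MgCl2, MnCl2, Na3VO4, DTT, BSA. IC50 from six-point titrations; Ki via Cheng-Prusoff.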

Series [5] concerns the target Serine/threonine-protein kinase pim-2 (Homo sapiens, UniProt Q9P1W9). The series is described as follows: Inhibition of Pim2.
Series [6] has as its target T1, Serine/threonine-protein kinase Sgk1 (Homo sapiens, UniProt O00141).
T1 sequence (O00141 whole entry): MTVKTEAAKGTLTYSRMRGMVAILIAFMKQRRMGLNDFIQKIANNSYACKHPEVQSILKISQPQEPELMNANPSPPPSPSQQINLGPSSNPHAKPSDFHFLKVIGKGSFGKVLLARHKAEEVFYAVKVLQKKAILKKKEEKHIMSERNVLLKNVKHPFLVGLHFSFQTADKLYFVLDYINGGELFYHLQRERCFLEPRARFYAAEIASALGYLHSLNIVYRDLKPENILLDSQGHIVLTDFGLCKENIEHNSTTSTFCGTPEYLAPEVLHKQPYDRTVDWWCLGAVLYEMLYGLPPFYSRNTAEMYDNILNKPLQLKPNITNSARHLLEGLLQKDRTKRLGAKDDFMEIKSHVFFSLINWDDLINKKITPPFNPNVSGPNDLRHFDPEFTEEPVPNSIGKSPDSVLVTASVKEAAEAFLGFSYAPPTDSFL
The series is described as follows: Inhibition of SGK.

The target in series [7] is Tyrosine-protein kinase JAK3 (Homo sapiens, UniProt P52333). The series is described as follows: Inhibition of JAK3. Summed up:
as §1

Series [8] addresses Tyrosine-protein kinase ABL1 (Homo sapiens, UniProt P00519). The series is described as follows: Inhibition of Abl. Summed up:
as §1

Series [9] has as its target Tyrosine-protein kinase JAK2 (Homo sapiens, UniProt O60674). The series is described as follows: Inhibition of JAK2. The procedure, abridged:
as §1

The target in series [10] is Activated CDC42 kinase 1 (Homo sapiens, UniProt Q07912). The series is described as follows: Inhibition of CDC42. Summed up:
(§2)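 Recombinant kinases were commercial, or baculovirus-expressed and purified by His-tag or GST affinity. Each was incubated 1 h with biotinylated substrate peptide (2 µM), γ-[33P]-ATP (5 µM) and inhibitor (3-10000 nM, 2% DMSO) in 25 mM Hepes pH 7.5, 10 mM MgCl2, Na3VO4. Reactions were stopped with EDTA/NaCl and read by streptavidin FlashPlate capture. IC50 came from titrations, converted to Ki by Cheng-Prusoff.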

The target in series [11] is Tyrosine-protein kinase Blk (Homo sapiens, UniProt P51451).
Series [12] concerns the target T2, Calcium/calmodulin-dependent protein kinase type IV (Homo sapiens, UniProt Q16566).
T2 sequence (Q16566 whole entry): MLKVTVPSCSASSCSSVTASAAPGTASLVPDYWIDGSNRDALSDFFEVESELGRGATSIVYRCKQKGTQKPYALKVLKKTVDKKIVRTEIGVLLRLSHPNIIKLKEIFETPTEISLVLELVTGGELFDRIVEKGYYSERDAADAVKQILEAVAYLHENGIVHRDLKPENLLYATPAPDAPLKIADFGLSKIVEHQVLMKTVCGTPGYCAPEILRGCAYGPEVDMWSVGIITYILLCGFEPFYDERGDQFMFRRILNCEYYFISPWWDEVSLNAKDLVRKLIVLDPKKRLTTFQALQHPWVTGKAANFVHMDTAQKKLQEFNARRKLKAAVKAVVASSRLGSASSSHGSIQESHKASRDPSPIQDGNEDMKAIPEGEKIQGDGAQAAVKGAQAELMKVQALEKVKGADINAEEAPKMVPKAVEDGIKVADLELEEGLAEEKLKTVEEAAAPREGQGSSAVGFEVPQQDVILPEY
The series is described as follows: Inhibition of CaMK4. Summed up:
as §2

Series [13] has as its target Death-associated protein kinase 3 (Homo sapiens, UniProt O43293). The series is described as follows: Inhibition of ZipK.
For series [14], the target named is Receptor tyrosine-protein kinase erbB-2 (Homo sapiens, UniProt P04626). The series is described as follows: Inhibition of ErbB2. The procedure, abridged:
as §1

Series [15] in a line: Plasma clearance in iv dosed Sprague-Dawley rat. It counts as ADME, organism-based.
The nature of series [16]: AUC in iv dosed Sprague-Dawley rat. As to conditions: plasma. The class given is ADME, organism-based. Summed up:
(§3)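 Sprague-Dawley rats received 5 mg/kg intravenously. Half-life is reported in hours. AUC is total drug exposure after iv dosing, from t = 0 to t = ∞, in µg·h/mL.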

Series [17] in a line: Half life in iv dosed Sprague-Dawley rat. The class given is ADME, organism-based. As to conditions: in vivo. The procedure, abridged:
as §3

A short description of series [18]: Half life in po dosed Sprague-Dawley rat. The class given is ADME, organism-based. As to conditions: in vivo. The procedure, abridged:
(§4)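 Sprague-Dawley rats were dosed orally. Oral half-life is reported in hours and Cmax as the maximum plasma concentration in µM. AUC is total oral exposure from t = 0 to t = ∞, in µg·h/mL.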

A short description of series [19]: Volume of distribution in iv dosed Sprague-Dawley rat. It counts as ADME, organism-based. The settings on record: in vivo, read-out: Vdss.
A short description of series [20]: Tmax in po dosed Sprague-Dawley rat. The class given is ADME, organism-based. As to conditions: in vivo.
Series [21] in a line: Oral bioavailability in Sprague-Dawley rat. It counts as ADME, organism-based. The settings on record: in vivo.
Series [22] has as its target Mitogen-activated protein kinase 13 (Homo sapiens, UniProt O15264).
Series [23] in a line: Cmax in po dosed Sprague-Dawley rat. The class given is ADME, organism-based. Set-up: route oral. The settings on record: in vivo. The procedure, abridged:
as §4

Series [24] in a line: Volume of distribution at steady state in iv dosed Sprague-Dawley rat. It counts as ADME, organism-based. As to conditions: in vivo, read-out: Vss.
Series [25] can be described thus: AUC in po dosed Sprague-Dawley rat. It counts as ADME, organism-based. The settings on record: plasma. The procedure, abridged: as §4
In series [26] the target is Mitogen-activated protein kinase 10 (Homo sapiens, UniProt P53779). The series is described as follows: Inhibition of JNK3-mediated ATF2 phosphorylation.
Sequence of Mitogen-activated protein kinase 10 (P53779 whole entry): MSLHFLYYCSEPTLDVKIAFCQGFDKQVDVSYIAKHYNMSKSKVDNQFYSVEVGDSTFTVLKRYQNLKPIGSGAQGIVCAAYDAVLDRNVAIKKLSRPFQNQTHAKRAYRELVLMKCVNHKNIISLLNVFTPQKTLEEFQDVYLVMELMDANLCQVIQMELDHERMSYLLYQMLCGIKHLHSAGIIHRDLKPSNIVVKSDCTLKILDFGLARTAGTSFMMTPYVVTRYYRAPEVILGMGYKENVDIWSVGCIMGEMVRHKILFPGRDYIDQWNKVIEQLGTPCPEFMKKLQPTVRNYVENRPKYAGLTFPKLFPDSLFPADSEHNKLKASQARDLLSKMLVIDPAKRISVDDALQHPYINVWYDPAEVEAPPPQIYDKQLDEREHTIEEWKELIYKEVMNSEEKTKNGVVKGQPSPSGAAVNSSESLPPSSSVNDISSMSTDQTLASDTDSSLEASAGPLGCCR

Sequence of Activated CDC42 kinase 1 (Q07912 whole entry): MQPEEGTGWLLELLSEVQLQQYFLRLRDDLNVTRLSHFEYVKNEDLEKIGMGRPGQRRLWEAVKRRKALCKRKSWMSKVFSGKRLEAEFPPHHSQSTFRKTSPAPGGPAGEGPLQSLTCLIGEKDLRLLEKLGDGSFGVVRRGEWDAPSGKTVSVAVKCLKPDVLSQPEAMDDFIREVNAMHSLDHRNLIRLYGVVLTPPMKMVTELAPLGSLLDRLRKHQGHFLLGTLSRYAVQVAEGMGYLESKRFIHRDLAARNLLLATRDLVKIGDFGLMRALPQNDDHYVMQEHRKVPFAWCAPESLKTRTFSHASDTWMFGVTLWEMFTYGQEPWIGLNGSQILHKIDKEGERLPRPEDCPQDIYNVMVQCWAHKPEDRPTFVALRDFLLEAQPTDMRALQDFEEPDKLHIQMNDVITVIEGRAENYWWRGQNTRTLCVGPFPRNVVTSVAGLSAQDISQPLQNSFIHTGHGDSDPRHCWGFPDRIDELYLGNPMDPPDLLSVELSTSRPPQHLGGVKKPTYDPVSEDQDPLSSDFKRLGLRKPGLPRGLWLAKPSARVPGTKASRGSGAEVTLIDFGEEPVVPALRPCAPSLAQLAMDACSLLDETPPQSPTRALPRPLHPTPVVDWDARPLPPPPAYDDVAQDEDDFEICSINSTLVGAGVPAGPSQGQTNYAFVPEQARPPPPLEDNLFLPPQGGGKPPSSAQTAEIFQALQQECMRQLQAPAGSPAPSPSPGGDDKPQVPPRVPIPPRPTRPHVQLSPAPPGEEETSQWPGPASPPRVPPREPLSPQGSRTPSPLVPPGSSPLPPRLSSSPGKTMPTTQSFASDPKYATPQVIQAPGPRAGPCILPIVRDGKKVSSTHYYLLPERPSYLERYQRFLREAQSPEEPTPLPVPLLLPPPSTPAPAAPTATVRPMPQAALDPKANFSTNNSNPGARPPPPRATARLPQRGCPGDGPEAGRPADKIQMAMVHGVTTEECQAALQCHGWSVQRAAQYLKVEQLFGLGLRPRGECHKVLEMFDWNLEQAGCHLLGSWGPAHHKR
Sequence of Tyrosine-protein kinase Fyn (P06241 whole entry): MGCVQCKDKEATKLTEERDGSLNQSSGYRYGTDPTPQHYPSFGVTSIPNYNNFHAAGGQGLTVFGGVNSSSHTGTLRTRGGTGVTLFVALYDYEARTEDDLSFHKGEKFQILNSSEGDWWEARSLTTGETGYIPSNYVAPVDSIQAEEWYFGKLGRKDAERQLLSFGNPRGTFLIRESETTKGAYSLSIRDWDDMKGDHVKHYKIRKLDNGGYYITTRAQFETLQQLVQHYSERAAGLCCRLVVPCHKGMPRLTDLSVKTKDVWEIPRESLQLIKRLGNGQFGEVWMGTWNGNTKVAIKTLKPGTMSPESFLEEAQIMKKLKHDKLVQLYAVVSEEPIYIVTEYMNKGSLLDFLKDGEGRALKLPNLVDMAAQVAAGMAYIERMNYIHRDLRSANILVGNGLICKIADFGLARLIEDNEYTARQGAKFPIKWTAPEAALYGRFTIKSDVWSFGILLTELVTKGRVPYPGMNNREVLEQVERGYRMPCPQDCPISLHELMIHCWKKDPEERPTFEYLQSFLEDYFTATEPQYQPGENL
Sequence of Death-associated protein kinase 3 (O43293 whole entry): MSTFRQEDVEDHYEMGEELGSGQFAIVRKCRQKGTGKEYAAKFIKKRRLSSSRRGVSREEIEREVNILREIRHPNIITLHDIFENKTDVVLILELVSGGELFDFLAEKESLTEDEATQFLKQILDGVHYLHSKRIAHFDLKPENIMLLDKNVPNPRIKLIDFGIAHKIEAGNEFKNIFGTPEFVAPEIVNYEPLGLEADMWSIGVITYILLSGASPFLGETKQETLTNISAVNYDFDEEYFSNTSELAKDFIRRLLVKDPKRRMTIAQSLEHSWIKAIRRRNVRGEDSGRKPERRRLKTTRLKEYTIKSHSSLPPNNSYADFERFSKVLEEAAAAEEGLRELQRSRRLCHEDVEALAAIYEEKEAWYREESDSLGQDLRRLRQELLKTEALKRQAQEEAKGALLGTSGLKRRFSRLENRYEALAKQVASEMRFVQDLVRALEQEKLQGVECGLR
Sequence of Tyrosine-protein kinase Blk (P51451 whole entry): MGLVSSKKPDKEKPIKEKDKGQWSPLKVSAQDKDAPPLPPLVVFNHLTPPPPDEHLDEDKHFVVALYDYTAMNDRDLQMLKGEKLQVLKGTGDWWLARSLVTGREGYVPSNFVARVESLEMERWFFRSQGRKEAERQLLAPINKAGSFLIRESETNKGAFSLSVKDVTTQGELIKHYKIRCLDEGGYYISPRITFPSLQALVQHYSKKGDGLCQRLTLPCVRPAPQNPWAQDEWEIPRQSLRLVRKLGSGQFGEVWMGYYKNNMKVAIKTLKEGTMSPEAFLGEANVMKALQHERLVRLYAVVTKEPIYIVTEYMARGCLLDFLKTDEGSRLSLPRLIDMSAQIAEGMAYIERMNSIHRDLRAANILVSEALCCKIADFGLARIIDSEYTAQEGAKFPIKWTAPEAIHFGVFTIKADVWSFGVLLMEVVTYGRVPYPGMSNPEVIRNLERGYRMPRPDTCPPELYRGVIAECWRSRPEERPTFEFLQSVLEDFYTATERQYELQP
Sequence of Mitogen-activated protein kinase 13 (O15264 whole entry): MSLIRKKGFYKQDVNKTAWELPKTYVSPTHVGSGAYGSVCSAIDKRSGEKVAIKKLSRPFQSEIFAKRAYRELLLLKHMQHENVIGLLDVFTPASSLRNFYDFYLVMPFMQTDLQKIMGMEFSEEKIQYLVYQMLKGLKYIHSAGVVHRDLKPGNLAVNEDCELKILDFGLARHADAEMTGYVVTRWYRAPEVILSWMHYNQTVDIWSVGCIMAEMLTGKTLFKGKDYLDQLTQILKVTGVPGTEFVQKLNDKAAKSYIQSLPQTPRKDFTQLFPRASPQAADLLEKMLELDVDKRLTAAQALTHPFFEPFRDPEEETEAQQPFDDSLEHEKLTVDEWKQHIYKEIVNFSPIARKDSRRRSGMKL
Sequence of Tyrosine-protein kinase Lyn (P07948 whole entry): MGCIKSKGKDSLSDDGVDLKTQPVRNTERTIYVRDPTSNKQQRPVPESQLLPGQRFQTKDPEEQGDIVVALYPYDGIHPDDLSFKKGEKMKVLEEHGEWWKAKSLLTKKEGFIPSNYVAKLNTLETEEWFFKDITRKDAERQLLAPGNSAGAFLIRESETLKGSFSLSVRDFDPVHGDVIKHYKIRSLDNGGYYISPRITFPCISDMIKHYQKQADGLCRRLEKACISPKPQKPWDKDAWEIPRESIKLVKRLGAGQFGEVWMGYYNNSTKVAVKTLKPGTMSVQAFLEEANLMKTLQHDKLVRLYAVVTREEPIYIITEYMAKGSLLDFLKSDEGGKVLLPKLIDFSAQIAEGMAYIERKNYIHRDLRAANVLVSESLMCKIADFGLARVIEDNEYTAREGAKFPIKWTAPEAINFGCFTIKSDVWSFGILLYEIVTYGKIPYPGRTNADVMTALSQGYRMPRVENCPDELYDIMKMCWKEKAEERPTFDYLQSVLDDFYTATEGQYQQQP
Sequence of Tyrosine-protein kinase JAK2 (O60674 whole entry): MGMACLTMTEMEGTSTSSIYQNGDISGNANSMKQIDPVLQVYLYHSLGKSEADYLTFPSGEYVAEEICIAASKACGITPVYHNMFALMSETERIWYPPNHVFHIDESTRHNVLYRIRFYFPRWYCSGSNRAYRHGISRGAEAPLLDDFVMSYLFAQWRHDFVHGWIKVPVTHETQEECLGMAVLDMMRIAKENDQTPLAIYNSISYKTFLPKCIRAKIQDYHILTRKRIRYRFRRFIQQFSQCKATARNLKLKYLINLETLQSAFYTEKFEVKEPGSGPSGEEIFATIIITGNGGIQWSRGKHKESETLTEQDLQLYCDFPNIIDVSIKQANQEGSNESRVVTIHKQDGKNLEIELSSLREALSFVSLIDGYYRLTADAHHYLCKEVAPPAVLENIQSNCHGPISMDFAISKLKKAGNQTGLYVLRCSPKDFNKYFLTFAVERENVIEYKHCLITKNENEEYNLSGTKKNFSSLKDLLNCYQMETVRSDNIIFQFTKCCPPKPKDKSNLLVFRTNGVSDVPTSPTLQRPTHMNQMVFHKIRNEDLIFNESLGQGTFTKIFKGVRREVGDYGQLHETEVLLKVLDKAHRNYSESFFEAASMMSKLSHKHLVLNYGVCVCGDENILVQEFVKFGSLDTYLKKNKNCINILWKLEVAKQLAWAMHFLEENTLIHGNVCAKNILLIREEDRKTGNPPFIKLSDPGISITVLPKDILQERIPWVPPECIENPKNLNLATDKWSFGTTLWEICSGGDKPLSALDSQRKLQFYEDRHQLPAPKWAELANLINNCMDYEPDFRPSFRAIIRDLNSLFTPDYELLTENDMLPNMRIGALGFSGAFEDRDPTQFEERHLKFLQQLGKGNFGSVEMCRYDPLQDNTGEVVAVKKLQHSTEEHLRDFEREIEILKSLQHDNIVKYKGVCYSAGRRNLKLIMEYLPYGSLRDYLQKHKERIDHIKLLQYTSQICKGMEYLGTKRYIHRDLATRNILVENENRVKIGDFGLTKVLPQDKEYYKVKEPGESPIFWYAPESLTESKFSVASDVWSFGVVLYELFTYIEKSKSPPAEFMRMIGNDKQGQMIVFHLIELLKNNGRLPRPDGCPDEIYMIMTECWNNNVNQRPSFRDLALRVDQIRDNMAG

With `CCOc1nc(NC(C)=O)cc(N)c1C#N`, the Ki (as a rule, a measure of affinity in units of concentration, obtained from inhibition or displacement) was > 810 nM in [1]; > 440 nM in series [2]; > 1700 nM in series [3]; > 1200 nM in [4]; > 1400 nM in [5]; > 9400 nM in series [6]. For the same compound, the Ki in series [7] is > 1700 nM; in series [8] it was > 710 nM; in series [9], > 1500 nM; in series [10], > 9500 nM; in series [11] it was > 1500 nM; in [12] it was > 8600 nM. Also, the Ki in [13] and in series [14] was > 1400 nM each time.
In the case of `CCOc1nc(NC(=O)Cc2cc(OC)ccc2OC)cc(N)c1C#N`, the clearance (commonly the rate of elimination divided by the concentration) in series [15] was 20 mL/min/kg. The AUC (commonly concentration integrated over time) in series [16] came out at 4100 ng·h/mL; in series [25], 110 ng·h/mL. Besides, the half-life – broadly, the time in which the quantity being followed falls by half – in series [17] was 1.4 h; in series [18], 1.1 h. The Vd in series [19] is 2.6 L/kg; in series [24] it was 1.2 L/kg. Further, the Ki in series [6] was > 9400 nM; in series [22] it was > 6900 nM; in series [10] it was > 9500 nM; in [12], > 8600 nM. Further, the Tmax (usually the time from dosing to the highest level) in series [20] stood at 0.033 h. Besides, in series [21], the bioavailability (as a rule, dose-corrected exposure relative to a reference, in per cent) was determined as 2.7%. In addition, the Cmax – broadly, the maximum level reached in the sampled fluid or tissue – in [23] is 310 nM.
On to `CCOc1nc(NC(=O)Cc2cc(OC)c(S(C)(=O)=O)cc2OC)cc(N)c1Cl`, for which the clearance in series [15] is 28.3 mL/min/kg. Further, the AUC in series [16] worked out at 3000 ng·h/mL; in [25] it was 1500 ng·h/mL. Moreover, the half-life in series [17] was 0.8 h; in series [18] it was 2.1 h. The Vd worked out at 2 L/kg in series [19] and 1.6 L/kg in series [24]. Moreover, the Ki was > 9400 nM in series [6], > 9500 nM in series [10], > 8600 nM in series [12] and 61 nM in [26]. For the same compound, the Tmax in [20] was 0.67 h. Moreover, the bioavailability in [21] came out at 49%. In [23], this compound showed a Cmax of 1420 nM.
Turning to `CCOc1nc(NC(=O)Cc2cc(OC)c(S(C)(=O)=O)cc2OC)cc(N)c1C#N`, the clearance in series [15] is 25 mL/min/kg. The AUC in series [16] came out at 3500 ng·h/mL; in [25] it was 1100 ng·h/mL. Also, the half-life in [17] was 2 h; in series [18], 1.5 h. In addition, the figures for the Vd in [19] and in series [24] were 4.7 L/kg and 1.5 L/kg, respectively. Also, the Ki in [6] was > 9400 nM; in series [10], > 9500 nM; in [12], > 8600 nM; in series [26] it was 72 nM. Further, in [20], the Tmax is 0.5 h. The compound also displayed a bioavailability in [21] of 31%. Also, the Cmax in [23] came out at 1360 nM.
